Reference: ChEMBL document CHEMBL1139725, “Synthesis and SAR of novel hydantoin derivatives as selective androgen receptor modulators” (2006)
Activity calls are given as the source filed them. The rule behind the calls is not given here.

Assays:
Rattus norvegicus [1] = species on record: Rattus norvegicus; assay: Stimulation of levator ani muscle weight in Sprague-Dawley rat at 2 mg/day relative to testosterone; assay type: functional
Procedure, shortened: (§1)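 Agonist mode of a five-day modified Hershberger assay in immature (about 50 g) castrated male Sprague–Dawley rats. Activity is % stimulation of tissue weight, with vehicle-treated control set to 0% and testosterone-alone control to 100%.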

Rattus norvegicus [2] = assay: Stimulation of prostate weight in Sprague-Dawley rat at 2 mg/day, po relative to testosterone; assay type: functional, Prostate gland; procedure, shortened: as §1
Rattus norvegicus [3] = assay: Inhibition of prostate weight in Sprague-Dawley rat at 2 mg/day, po relative to control; assay type: functional, Prostate gland
Procedure, shortened: (§2)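 Five-day antagonist assay in immature (about 50 g) castrated male Sprague–Dawley rats. Compound given po in 20% cyclodextrin once daily at 2 mg/day for 5 days, with testosterone propionate co-dosed sc in sesame oil at 0.1 mg/d ([…]). Read-out is % inhibition of testosterone-enhanced tissue weight, with vehicle control set to 100% and testosterone-alone control to 0%; n = 3/group.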

Rattus norvegicus [4] = species on record: Rattus norvegicus; assay: Stimulation of prostate weight in Sprague-Dawley rat relative to testosterone; assay type: functional, organism-based; details: Prostate gland
Procedure, shortened: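 Immature castrated male Sprague–Dawley rats (about 50 g) were dosed for five days. Prostate weight was expressed as percent stimulation: vehicle-treated controls were set to 0% and testosterone-alone controls to 100%. The testosterone propionate reference was given subcutaneously at the nape of the neck at 5 mg/kg in sesame oil.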

Rattus norvegicus [5] = species on record: Rattus norvegicus; assay: Stimulation of levator ani muscle weight in Sprague-Dawley rat relative to testosterone; assay type: functional; procedure, shortened: as §1
Rattus norvegicus [6] = assay: Inhibition of seminal vesicle weight in Sprague-Dawley rat at 2 mg/day, po relative to control; assay type: functional; procedure, shortened: as §2
Rattus norvegicus [7] = species on record: Rattus norvegicus; assay: Stimulation of prostate weight in Sprague-Dawley rat at 3 mg/day relative to testosterone; assay type: functional, Prostate gland; procedure, shortened: as §1
Rattus norvegicus [8] = assay: Stimulation of levator ani muscle weight Sprague-Dawley rat at 5 mg/kg, sc; assay type: functional; details: route subcutaneous
Procedure, shortened: (§3)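 Testosterone propionate injected sc at the nape of the neck at 5 mg/kg in sesame oil, in immature (about 50 g) castrated male Sprague–Dawley rats in a five-day modified Hershberger assay. Read-out is stimulation of tissue weight.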

Rattus norvegicus [9] = assay: Stimulation of prostate weight in Sprague-Dawley rat at 5 mg/kg, sc; assay type: functional, Prostate gland; details: route subcutaneous; procedure, shortened: as §3

SMILES | Activity (Rattus norvegicus [2]) [%] | Inhibition (Rattus norvegicus [3]) [%] | Activity (Rattus norvegicus [5]) | Inhibition (Rattus norvegicus [6]) [%] | further results
CCOC(=O)C1=NN2C(=O)N(c3ccc([N+](=O)[O-])c(C(F)(F)F)c3)C(=O)C2(C)C1 (stereo unspecified) | <10 | 35 |  |  | Activity (Rattus norvegicus [1]): <10%
C[C@@]12CC(C(F)(F)F)=NN1[S+]([O-])N(c1ccc(C#N)c(C(F)(F)F)c1)C2=O (stereo partly specified) | 58 | 41 |  |  | Activity (Rattus norvegicus [1]): 117%
CCOC(=O)C1=NN2C(=O)C(=O)N(c3ccc(C#N)c(C(F)(F)F)c3)C(=O)C2(C)C1 (stereo unspecified) | <10 | 15 |  |  | Activity (Rattus norvegicus [1]): <10%
CC(O)(CS(=O)(=O)c1ccc(F)cc1)C(=O)Nc1ccc(C#N)c(C(F)(F)F)c1 (stereo unspecified) [BICALUTAMIDE] |  | 70 | inactive | 80 | Activity (Rattus norvegicus [4]): inactive
CC12COC(=O)N1C(=O)N(c1ccc(Cl)c(C(F)(F)F)c1)C2=O (stereo unspecified) |  | 55 |  | 51 | 
CC12CNC(=O)N1C(=O)N(c1ccc(Cl)c(C(F)(F)F)c1)C2=O (stereo unspecified) |  | 33 |  | 19 | 
C[C@@]12CC(C(F)(F)F)=NN1C(=O)N(c1ccc(C#N)c(C(F)(F)F)c1)C2=O |  | 26 | 75% |  | Activity (Rattus norvegicus [7]): 11%
CC12COC(=O)N1C(=O)N(c1ccc(C#N)c(C(F)(F)F)c1)C2=O (stereo unspecified) |  | 75 |  | 80 | 
CN1CC2(C)C(=O)N(c3ccc(C#N)c(C(F)(F)F)c3)C(=O)N2C1=O (stereo unspecified) |  | 87 |  | 85 | 
C[C@@]12CCCN1C(=O)N(c1ccc(Cl)c(C(F)(F)F)c1)C2=O |  | 32 | inactive | <10 | Activity (Rattus norvegicus [4]): inactive
CCC(=O)O[C@H]1CC[C@H]2[C@@H]3CCC4=CC(=O)CC[C@]4(C)[C@H]3CC[C@]12C [TESTOSTERONE PROPIONATE] |  |  |  |  | Activity (Rattus norvegicus [8]): 100%; Activity (Rattus norvegicus [9]): 100%
C[C@@]12CCCN1C(=O)N(c1ccc(Cl)c(Cl)c1)C2=O |  | 11 | inactive | 16 | Activity (Rattus norvegicus [4]): inactive; Activity (Rattus norvegicus [2]; Prostate gland): inactive
CC12CC=NN1C(=O)N(c1ccc(C#N)c(C(F)(F)F)c1)C2=O (stereo unspecified) | <10 | 26 |  |  | Activity (Rattus norvegicus [1]): <10%
C[C@@]12CC(C(F)(F)F)=NN1C(=O)C(=O)N(c1ccc(C#N)c(C(F)(F)F)c1)C2=O | 12 | 27 |  |  | Activity (Rattus norvegicus [1]): 21%
CC12CC(C(F)(F)F)=NN1C(=O)N(c1ccc([N+](=O)[O-])c(C(F)(F)F)c1)C2=O (stereo unspecified) | 51 | 39 |  |  | Activity (Rattus norvegicus [1]): 73%
C[C@@]12CCCN1C(=S)N(c1ccc(Cl)c(C(F)(F)F)c1)C2=O |  | 19 | inactive | <10 | Activity (Rattus norvegicus [4]): inactive
CC12COC(=O)N1C(=O)N(c1ccc([N+](=O)[O-])c(C(F)(F)F)c1)C2=O (stereo unspecified) |  | 43 |  | 28 | 
C[C@@]12CCCN1C(=S)N(c1ccc(C#N)c(C(F)(F)F)c1)C2=O |  | 78 | inactive | 95 | Activity (Rattus norvegicus [4]): inactive
CC12CNC(=O)N1C(=O)N(c1ccc(C#N)c(C(F)(F)F)c1)C2=O (stereo unspecified) |  | 79 |  | 86 | 
CC12CNC(=O)N1C(=O)N(c1ccc([N+](=O)[O-])c(C(F)(F)F)c1)C2=O (stereo unspecified) |  | 32 |  | 15 | 
CN1CC2(C)C(=O)N(c3ccc(Cl)c(C(F)(F)F)c3)C(=O)N2C1=O (stereo unspecified) |  | 77 |  | 85 | 
C[C@]12CC(C(F)(F)F)=NN1C(=O)N(c1ccc(C#N)c(C(F)(F)F)c1)C2=O |  | 21 | 42% |  | Activity (Rattus norvegicus [7]): 14%
C[C@@]12CCCN1C(=O)N(c1ccc(C#N)c(C(F)(F)F)c1)C2=O |  | 69 | inactive | <10 | Activity (Rattus norvegicus [4]): inactive
CCOC(=O)C1=NN2C(=O)N(c3ccc(C#N)c(C(F)(F)F)c3)C(=O)C2(C)C1 (stereo unspecified) | <10 | 16 | <10% |  | 
C[C@@]12CC(C(F)(F)F)=NN1S(=O)(=O)N(c1ccc(C#N)c(C(F)(F)F)c1)C2=O | 41 | 28 |  |  | Activity (Rattus norvegicus [1]): 66%
C[C@@]12CCCN1C(=S)N(c1ccc(Cl)c(Cl)c1)C2=O |  | 17 | inactive | 27 | Activity (Rattus norvegicus [4]): inactive; Activity (Rattus norvegicus [2]; Prostate gland): inactive
CC(=O)Nc1ccc(C2=NN3C(=O)N(c4ccc(C#N)c(C(F)(F)F)c4)C(=O)C3(C)C2)cc1 (stereo unspecified) | <10 | 25 |  |  | Activity (Rattus norvegicus [1]): 13%
